# Compound activity as filed in PubChem.
# The full list was thinned out, with hits kept by preference.
# TbMetRS inhib: Trypanosoma brucei MetRS inhibition; 360,000 tested, 0.4% active; purified T. brucei MetRS, ATP depletion, Kinase-Glo luminescence; AID 624268; inhibition, % at 11.9 µM;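 active = inhibition above a per-plate cutoff of the control wells' mean inhibition plus 3 SD, cut at about 5.5% in these data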
#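 Test system – parasite MetRS enzyme · Reagent – substrates ATP, L-methionine and bulk Escherichia coli tRNA · Doses – 11.9 µM compound single dose, 0.9% DMSO · Times – 15 min enzyme-compound preincubation, 2 h reaction, 10 min detection, 25 °C · Signal – Kinase-Glo luminescence, ATP depletion format · Controls – DMSO-only wells as low control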
# V-ATPase pHluor: yeast V-ATPase proton transport regulation by pHLuorin; S. cerevisiae, pHLuorin cytosolic pH fluorescence; response, % at 10 µM; 350,000 tested, 0.37% active; in the data active = response mostly above about 7.3%, no sharp cut-off; inactive = mostly below about 5.4%; also: actives read high
# UPR CHOP act: activators of apoptotic arm of unfolded protein response (CHOP). activation, % at 10 µM. 330,000 tested, 0.34% active. CHO-CHOP luciferase reporter, UPR activation, luminescence; percent of tunicamycin response over DMSO baseline;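 active = at 10 µM dose, activation of 40% or more, normalized to positive control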
#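 Assay system: CHO-CHOP cells, stable luciferase reporter of PERK-eIF2a-CHOP signalling / Buffer or medium: F12 plus 10% serum / Compound dosing: one dose, 10 µM in 0.5% DMSO / Times: 6 h compound treatment, 37 °C / Technique: luciferase luminescence / Read-out: % reporter activation, DMSO baseline versus tunicamycin full activation / Benchmarks: tunicamycin and DMSO controls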
# CHOP inh: blocks CHOP induction under ER stress | 220,000 tested, 3.8% active | CHO-K1 CHOP-promoter luciferase, tunicamycin-induced, 15-18 h | inhibition, % at 10 µM;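 active = compounds that reduced the stress-induced luciferase reporter signal by more than about 70% of percent inhibition, limit read from the data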
# XBP1 UPR activ: adaptive UPR (XBP1) activation. CHO-XBP1 luciferase reporter, IRE1-XBP1 UPR activation, luminescence; percent of tunicamycin response, DMSO as zero. activation, % at 20 µM. 330,000 tested, 0.33% active;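 active = versus positive control, 20 µM dose yields 30% or more activation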
#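 Test system: CHO-XBP1 luciferase reporter cells | Buffer or medium: Serum-containing F12 medium, 10% FBS | Schedule: 6 h compound exposure at 37 °C, 5% CO2 | Detection: Steady-Glo luciferase glow luminescence, 10 min after reagent addition | Read-out basis: Activation, % of tunicamycin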
# Hits are given with their value; - = inactive; . = not tested or not shown.
SMILES,TbMetRS inhib,V-ATPase pHluor,UPR CHOP act,CHOP inh,XBP1 UPR activ
COCc1cn(CC(=O)c2sc(NC(=O)C(C)(C)C)nc2C)nn1,-,.,.,.,.
C=CCNC(=S)NNc1nc(Nc2ccccc2)nc(N2CCCCC2)n1,-,-,-,74,-
CC(C)Cc1nnc(NC(=O)c2cc3c(s2)CCC3)s1,-,-,-,85,-
NC(=O)c1ccc(C(F)(F)F)n(Cc2ccc(F)c(F)c2)c1=O,-,-,-,-,-
Cn1nnnc1SC1CC(=O)N(c2ccccc2)C1=O (stereo not drawn),-,-,-,-,-
NC(=O)CC(NC(=O)Cc1cccc2ccccc12)c1ccc(N2CCCCCCC2)c([N+](=O)[O-])c1 (stereo not drawn),-,-,-,.,-
Cc1ccc(OCC(=O)NNC(=S)NC(=O)C(C)(C)C)c(Br)c1,-,-,-,92,-
CC1CC2=C(NC(=S)NC2c2cccc(F)c2)/C(=C/c2cccc(F)c2)C1 (stereo not drawn),-,-,.,86,.
CCOC(=O)c1sc2nc3c(SCCC(=O)O)cc(C(=O)c4cc(OC)ccc4O)cn3c(=O)c2c1C,-,-,.,102,.
Cc1cccc(C(=O)CC(=O)c2cc(Cl)ccc2O)c1,-,-,-,108,-
COc1cc(/C=C2/C(=O)NN(c3ccc(C)c(Cl)c3)C2=O)cc([N+](=O)[O-])c1O,-,-,-,.,-
CC1(C)CC(=O)C2=C(C1)OC1=C(C(=O)CC(C)(C)C1)C2c1ccc(O)c([N+](=O)[O-])c1,-,-,-,-,-
CCc1ccc(NC(=O)c2cc(C)on2)cc1,-,-,-,-,-
S=C(NCc1ccco1)NCC(c1ccco1)N1CCCCC1 (stereo not drawn),-,-,-,-,-
NS(=O)(=O)c1ccc(N2N=C(c3ccccc3)CC2c2ccc(Br)cc2)cc1 (stereo not drawn),-,.,.,.,.
CCC(=O)Oc1c(S(=O)(=O)c2ccc(C)cc2)c(C)nn1C(C)(C)C,-,-,-,-,-
COc1ccc(-c2n[nH]c(C(F)(F)F)c2-c2cc3ccccc3o2)c(O)c1,-,-,-,105.3,-
COc1cccc(/C=N/NC(=O)c2cc3c(OC)cccc3[nH]2)c1O,-,-,-,92,-
Cc1ccc(-c2cc(C(=O)NCc3cnn(C)c3C)c3cc(Br)ccc3n2)cc1,-,-,-,78.0,-
CN(Cc1ccccc1)N=Nc1nc[nH]c1C(N)=O,-,.,.,.,.
CC(C)n1c(SCC(=O)Nc2nc3ccccc3s2)nc2c1c(=O)n(C)c(=O)n2C,-,-,-,-,-
COc1ccc(-n2cc(-c3ccccc3)c3c(NCCCN4CCOCC4)ncnc32)cc1,-,-,-,-,-
CCOCCn1c(CN(Cc2ccccc2)Cc2ccccc2)nc2c1c(=O)n(C)c(=O)n2C,-,-,-,80,-
O=C1N=c2ccccc2=C1c1c(O)n(-c2cccc(F)c2)[nH]c1=O,-,-,.,72.6,.
COC(=O)c1ccc(NC(=O)c2cccc(Cl)c2)o1,-,-,-,-,-
SMILES,TbMetRS inhib,V-ATPase pHluor,UPR CHOP act,CHOP inh,XBP1 UPR activ
O=C(Cn1c(=O)oc2cc(S(=O)(=O)N3CCc4ccccc43)ccc21)N1CCCCC1,-,-,-,-,-
CCOc1ccc(N=C2NC(=O)S/C2=C\c2ccc(Cl)cc2)cc1,-,-,-,-,-
C/C(=N/O)c1cc(C(C)(C)C)c(O)c(C(C)(C)C)c1,-,-,-,86.2,-
O=C(O)/C=C/c1ccc([N+](=O)[O-])o1,-,-,-,-,-
Cc1ccc(Oc2ccccc2/C=C/C(=O)O)cc1,-,-,-,-,-
Cc1cc(-c2nnc(SCC(=O)Nc3nc(-c4ccccc4)cs3)o2)no1,-,-,-,-,-
COc1ccc(-c2noc(CCC(=O)NCc3cc(Br)ccc3OC)n2)cc1,-,-,-,-,-
CC(C)n1c(NCCc2ccccc2)nc2c1c(=O)n(C)c(=O)n2C,-,-,-,75,-
CC(C)CCCCCCNC(=S)Nc1ccc(S(=O)(=O)N2CCOCC2)cc1,-,-,-,76,-
CC(C)(C)c1ccc(C(=O)Nc2nnc(Cc3c[nH]c4ccccc34)s2)cc1,-,-,-,74.8,-
CCC(=O)c1ccc(N2CCN(C(=O)c3ccc(Br)cc3)CC2)c(F)c1,-,-,-,85,-
Cc1cc2ccccc2c(=O)n1CC(=O)NCC(=O)N1CCN(c2cccc(Cl)c2)CC1,-,-,-,89.2,-
CC(C)c1ccc(/C=C/C(=O)N2CCCCCC2)cc1,-,-,-,-,-
CCCOc1ccc(C(=O)NNC(=S)NC(=O)c2cc(-c3ccc(Cl)cc3)nc3ccccc23)cc1,-,-,-,72,-
COc1cc(C2c3c(-c4cc(Cl)c(C)cc4O)n[nH]c3C(=O)N2Cc2cccnc2)ccc1O (stereo not drawn),-,-,-,-,-
CC(C)=C1C2CCC1C1C(=O)N(NC(=O)COc3ccc(C(C)(C)C)cc3)C(=O)C21 (stereo not drawn),-,-,-,92.0,-
Cc1cc(/C=N/N2CCN(C)CC2)c(C)n1-c1ccc(Cl)cc1,-,-,-,-,-
COc1ccccc1/C=C/C(=O)c1cc(Br)ccc1OC(=O)c1ccco1,-,-,-,.,-
CCCc1cc(=O)[nH]c(SCC(=O)c2cc(C)n(CC(F)(F)F)c2C)n1,-,-,-,-,-
O=C(CSc1nnc(Cc2cccs2)n1Cc1ccco1)Nc1cc(Cl)cc(Cl)c1,-,-,-,82,-
O=C(CN1CCN(C(=O)c2c(F)cccc2F)CC1)Nc1ccccc1C(F)(F)F,-,-,-,.,-
Cc1ccc(S(=O)(=O)N(c2nc(NC(C)C)nc(NC(C)C)n2)n2cnnc2)cc1,-,-,-,-,-
COc1ccc(/C=C/C(=O)NC(=S)NNC(=O)c2cc(OC)c(OC)c(OC)c2)cc1,-,-,-,89,-
CC1CCN(C(=O)COC(=O)CCc2c[nH]c3ccccc23)CC1,-,-,-,-,-
CCc1ccc2oc(-c3cc(N)ccc3O)nc2c1,-,-,-,78,-
SMILES,TbMetRS inhib,V-ATPase pHluor,UPR CHOP act,CHOP inh,XBP1 UPR activ
O=C1CC(c2ccccc2)CC2=C1C1(CCCC1)N=C(Nc1nc3ccccc3o1)N2 (stereo not drawn),-,.,.,.,.
NC(=O)CC(NC(=O)Cc1ccc(Br)cc1)c1ccc(NCc2ccc(F)c(F)c2)c([N+](=O)[O-])c1 (stereo not drawn),-,-,-,76,-
O=S(=O)(NCc1ccco1)c1ccc(Cl)nc1,-,-,-,-,-
Cc1ccc2nc(N3CCN(Cc4nnnn4Cc4ccccc4)CC3)c(C#N)cc2c1,-,-,-,92,-
Nc1cc(=O)[nH]c(SCC(=O)N2CCC(Cc3ccccc3)CC2)n1,-,-,-,.,-
CC(C)(C)c1ccc(-c2nnc(SCCC#N)n2C2CCCC2)cc1,-,-,-,72,-
Cc1ccc(-c2nnn(CC(=O)Nc3cccc4c3CCCC4)n2)o1,-,-,-,80.7,-
CC1CCCC(C)N1C(=O)c1cccc2c1-c1ccccc1/C2=N/O (stereo not drawn),-,-,-,-,-
CC1(C(=O)Nc2cccc3cccnc23)CCN1Cc1ccc(-c2ccccc2)o1 (stereo not drawn),-,.,.,.,.
